The text below walks through data of publication PMC3863817 (Scientific Reports, 2013).

In experiment [1] the test system is COS7 cells. In words: Measurement of cellular ATP levels. Format: cell-based, African green monkey. The following applies: positive control, 1 μM for 4 h. An outline of the steps: (§1)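 Cells plated at 2 × 10^5 per well and grown 1 day. They were exposed to 20 μM test compound for 4, 8, 16 or 24 h, or to rotenone (1 μM, 4 h) as positive control, at 37°C. KB cells were in folic acid-depleted RPMI-1640 and COS7 in DMEM, each with 10% FBS. Harvested cells were lysed in 1% TCA/4 mM EDTA for 20 min on ice, then Tris (pH 7.4). ATP was read with a bioluminescent kit on a chemiluminometer.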

Experiment [2] has as its system KB cells. In words: Measurement of cellular ATP levels. It is filed as cell-based, human. The following applies: positive control, 1 μM for 4 h. In short, it runs like this:
as §1

For `C=C(C)[C@H]1Cc2c(ccc3c2O[C@@H]2COc4cc(OC)c(OC)cc4[C@@H]2C3=O)O1` [rotenone], the “Cellular ATP level, in words” value in experiment [1] and in experiment [2] was “induce a decrease in cellular ATP level” each time.
